From PubChem BioAssay come the findings set out here.

SMILES strings stand for the structures. Calls of active or inactive are those of the source.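 Rule for the calls, unless noted: active = inhibition above 20% together with a positive visual image hit; inconclusive = visual image hit but inhibition not above 20%; inactive = no visual image hit.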

The nature of test [1]: inhibitors of TNFa-induced NFkB p65 translocation, primary screen, imaging, HUVEC, MLSMR starter and 10KST1 sets (AID 438).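 For inhibition: signal is the nuclear over cytoplasmic p65 intensity ratio per well.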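 Note: compound added about 3h40 before a 20 min TNFalpha stimulation.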 Conditions: HUVEC TNFa-induced p65 nuclear translocation; cell count: measured here: nuclei count (cytotoxicity indicator), at 2.08 µM; inhibition: at 2 µM, stronger effect = higher value, 0% TNFa-plus-vehicle, 100% no-TNFa wells.
The nature of test [2]: endothelial E-selectin expression blockers – imaging, HUVEC, immunofluorescence, MLSMR starter and 10KST1 sets, primary screen (AID 487;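 active = visually confirmed hit in the image check and inhibition above 20%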;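 for inhibition: signal is fraction of cell area covered by stained E-selectin grains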;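 for nuclei count: 100% = median nuclei count of all wells on the same plate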). The following applies: HUVEC TNFalpha-induced E-selectin immunofluorescence imaging, at 2 µM; inhibition: stronger effect = higher value; nuclei count: measured here: cell number, toxicity.
Test [3] is described as follows: Primary imaging screen for DUSP6 inhibitors that restore phospho-Erk in transfected HeLa cells, chemical complementation (AID 609;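 active = compounds giving at least 50% inhibition in the cell-based MKP-3 phosphatase rescue imaging test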;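 for inhibition: phospho-Erk level distribution per well compared with pooled transfected vehicle control wells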). Conditions: HeLa MKP-3 transfected, phospho-Erk imaging KS statistic, at 10 µM, cells stimulated with TPA for 15 min.
Test [4] deals with Dual specificity protein phosphatase 6 (Homo sapiens) (UniProt Q16828). Described as above. The following applies: HeLa MKP-3 transfected, phospho-Erk imaging KS statistic; at 10 µM; stronger effect = higher value; cells stimulated with TPA for 15 min.
Test [5] addresses Voltage-gated potassium channel subunit beta-2 (Rattus norvegicus) (UniProt P62483). The test can be described thus: inhibitors of rat Kvbeta2 reductase activity – biochemical, NADPH fluorescence, primary screen (AID 622;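 active = fluorescence slope higher than the sample average by over 3 SD, cut at about -0.22 in these data, passing the limit was not always enough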;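 note: slope of raw intensity against log time taken from 70 to 1610 s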). The following applies: recombinant KvBeta, 4-cyanobenzaldehyde reduction, at 10 µM, stronger effect = higher value.
Test [6] has the same target. The test can be described thus: enhancers of rat Kvbeta2 NADPH turnover – biochemical, NADPH fluorescence, primary screen (AID 623;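 active = NADPH fluorescence slope more negative than the mean of all samples by about 3 SD, 99.7% confidence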;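 note: fluorescence intensity change per second fitted from 20 to 320 s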). The following applies: Recombinant KvBeta, NADPH fluorescence decrease slope, 10 min; at 10 µM; stronger effect = lower value.
The target of test [7] is Muscarinic acetylcholine receptor M4 (Homo sapiens) (UniProt P08173). The test can be described thus: M4-linked GIRK flux change, two-sided – cell-based, HEK293 M4/GIRK, thallium flux, BTC-AM, M4 allosteric agonist project, primary screen (AID 625;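 active = fluorescence slope after compound addition differing from the mean of all tested samples at 99.7% confidence, mostly higher but some lower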;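 note: thallium influx through GIRK channels coupled to M4 in HEK293 cells with BTC-AM dye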). Conditions: at 10 µM, actives lie on both sides. In a few lines:
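Material: HEK293 cells with M4 receptor and GIRK channels; Times: cells overnight at 37 °C, BTC-AM loading 1 h, reads 2 min total; Technique: kinetic BTC-AM fluorescence sampled at 1 Hz, 10 s pre-addition baseline; Read-out basis: slope over 15–24 s of trace normalized to starting intensity; Controls: carbachol positive, DMSO negative.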

Test [8] can be described thus: inhibitors of larval lipid processing in zebrafish, primary screen, whole organism, PED6 fluorescence, gall bladder and intestine (AID 686;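 active = a full or partial loss of lipid-probe fluorescence in the fish gall bladder, intestine or both, judged by eye; inactive = no fluorescence loss, or compound toxic to the fish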;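 note: larvae 5 to 7 days old with five fish per well; signal comes from phospholipase A2 cleavage of quenched PED6 carried via bile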). The following applies: Zebrafish larvae PED6 lipid processing, fluorescence scoring; screened at 20 µM (by protocol). The method in brief:
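Incubation: overnight exposure of larvae to compound plus PED6 / Test system: live zebrafish larvae aged 5-7 days, whole organism / Amount: 5 larvae per well / Read-out basis: visual per-well fluorescence inhibition score / Signal: visual fluorescence microscopy scoring of gall bladder, gut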

Test [9] is described as follows: loss of swimming-algae plug formation – whole organism, Chlamydomonas reinhardtii, WT vs cilia-less mutant, absorbance, 96-well, primary screen (AID 463189;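 active = inhibition at or above 50% relative to wild type and mutant plate controls; inactive = inhibition below 50%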;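 note: 0% = wild type cc124 cells in DMSO and 100% = ciliumless bld1 mutant cells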). Conditions: Chlamydomonas reinhardtii gravitaxis, OD600 absorbance, 2 days; at 10 µM; stronger effect = higher value.
Setting [10] is: measured here: cell density z-score.
[11] abbreviates: measured here: nuclear c-Myc green intensity z-score.
[12] abbreviates: measured here: nuclear pErk red intensity z-score, stronger effect = higher value.

Voltage-gated potassium channel subunit beta-2 (Rattus norvegicus), sequence (P62483 whole entry, looked up): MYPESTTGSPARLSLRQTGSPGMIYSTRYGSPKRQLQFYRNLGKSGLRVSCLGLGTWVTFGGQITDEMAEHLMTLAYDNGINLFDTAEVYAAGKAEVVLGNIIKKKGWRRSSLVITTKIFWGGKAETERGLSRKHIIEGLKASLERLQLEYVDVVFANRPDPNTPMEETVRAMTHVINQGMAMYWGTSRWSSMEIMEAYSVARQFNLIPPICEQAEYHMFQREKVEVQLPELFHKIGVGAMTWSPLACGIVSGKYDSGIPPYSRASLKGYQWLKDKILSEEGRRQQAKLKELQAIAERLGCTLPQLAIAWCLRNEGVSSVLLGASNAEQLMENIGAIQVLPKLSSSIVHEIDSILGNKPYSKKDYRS
Dual specificity protein phosphatase 6 (Homo sapiens), sequence (Q16828 whole entry, looked up): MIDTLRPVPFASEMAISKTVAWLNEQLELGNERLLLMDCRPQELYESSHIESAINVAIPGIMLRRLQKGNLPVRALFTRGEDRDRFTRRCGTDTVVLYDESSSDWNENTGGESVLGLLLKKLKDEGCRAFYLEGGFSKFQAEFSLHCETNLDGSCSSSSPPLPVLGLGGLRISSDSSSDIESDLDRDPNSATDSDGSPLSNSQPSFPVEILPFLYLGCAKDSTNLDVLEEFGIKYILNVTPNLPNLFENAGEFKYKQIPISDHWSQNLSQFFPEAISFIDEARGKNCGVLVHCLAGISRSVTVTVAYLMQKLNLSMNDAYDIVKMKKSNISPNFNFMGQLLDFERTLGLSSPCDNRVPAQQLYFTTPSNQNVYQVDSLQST
Muscarinic acetylcholine receptor M4 (Homo sapiens), sequence (P08173 whole entry, looked up): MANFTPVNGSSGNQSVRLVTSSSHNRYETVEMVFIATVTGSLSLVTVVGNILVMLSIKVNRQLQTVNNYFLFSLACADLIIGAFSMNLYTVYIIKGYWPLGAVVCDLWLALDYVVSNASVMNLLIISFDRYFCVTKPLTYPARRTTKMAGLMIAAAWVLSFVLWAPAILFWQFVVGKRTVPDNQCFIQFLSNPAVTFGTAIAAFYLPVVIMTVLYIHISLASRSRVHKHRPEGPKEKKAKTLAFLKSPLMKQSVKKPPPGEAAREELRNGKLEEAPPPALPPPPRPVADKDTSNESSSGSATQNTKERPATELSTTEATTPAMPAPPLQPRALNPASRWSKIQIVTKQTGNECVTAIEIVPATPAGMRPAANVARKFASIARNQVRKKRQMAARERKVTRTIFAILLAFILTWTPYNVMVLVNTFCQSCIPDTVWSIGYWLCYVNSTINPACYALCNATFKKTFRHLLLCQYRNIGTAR

`CCCOc1cccc(C2/C(=C(/O)c3ccc(F)cc3)C(=O)C(=O)N2CCN(C)C)c1` (stereo unspecified): the cell count in test [1] turned out to be 676. Besides, the inhibition in test [1] is -13.2% (inactive); in test [2], -51.1% (inactive); in [4], -2.91% (inactive); in test [9], 12.9% (inactive). The nuclei count in test [2] was 132%. Further, the figures for the z-score in test [3] (setting [10]), in test [3] (setting [11]) and in test [3] (setting [12]) were 0.0201, -1.18 and -0.732, respectively. In addition, the figures for the fluorescence slope in test [5] and in test [7] were -0.478 (inactive) and 0.00611 (inactive), respectively. For the same compound, the NADPH fluorescence slope in test [6] is -2.8e-05 (inactive). In test [8], the compound was called inactive.
Consider `CCN(CC)CCCN1C(=O)C(=O)/C(=C(/O)c2ccc3c(c2)CC(C)O3)C1c1ccncc1` (stereo unspecified), for which, in [1], the cell count came out at 613. Moreover, the inhibition in [1] is -2.6% (inactive); in [2], -3.9% (inactive); in test [4] it was 19.4% (inactive); in [9], 17% (inactive). This compound gave a nuclei count in [2] of 154%. The values for the z-score in test [3] (setting [10]), in test [3] (setting [11]) and in test [3] (setting [12]) were 1.2, -0.776 and -1.04, respectively. The fluorescence slope is -0.478 (inactive) in [5] and 0.00593 (inactive) in test [7]. In addition, the NADPH fluorescence slope in test [6] is -4.1e-05 (inactive). The call in test [8] was inactive.
As to `CCOC(=O)c1cnn2c1[nH]c(=O)c1ccccc12`, the cell count in [1] turned out to be 560. Also, the inhibition is -6.1% (inactive) in test [1], -143% (inactive) in test [2], 17.8% (inactive) in [4] and 24.1% (inactive) in test [9]. Also, the nuclei count in test [2] amounted to 165%. In addition, the z-score is 0.0185 in test [3] (setting [10]), 1.83 in [3] (setting [11]) and -0.274 in [3] (setting [12]). For the same compound, the results for the fluorescence slope in [5] and in test [7] were -0.378 (inactive) and 0.0106 (active), respectively. Moreover, the NADPH fluorescence slope in test [6] is -4.5e-05 (inactive). Moreover, the compound was classed as inactive in [8].
Turning to `CCOc1ccc(NC(=O)CSC2=C(C#N)C(c3ccc4c(c3)OCO4)CC(=O)N2)cc1` (stereo unspecified), the cell count in [1] was 639. The inhibition was 0.6% (inactive) in test [1], 75.3% (inactive) in [2], -6.06% (inactive) in test [4] and 14.4% (inactive) in test [9]. This compound gave a nuclei count in test [2] of 140%. Moreover, the z-score in test [3] (setting [10]) is 0.00899; in [3] (setting [11]) it was -0.0485; in [3] (setting [12]), -0.833. Further, the fluorescence slope was -0.47 (inactive) in test [5] and 0.00582 (inactive) in test [7]. Moreover, in [6], the NADPH fluorescence slope is -5.2e-05 (inactive). In addition, the call in [8] was inactive.
As for `Cn1c(Cn2cnc3ccccc32)nc2ccccc21`, the cell count in [1] was found to be 543. The inhibition is 0.2% (inactive) in [1], 22% (inactive) in [2], -3.95% (inactive) in test [4] and 23% (inactive) in test [9]. Further, the nuclei count in test [2] turned out to be 78.7%. Besides, the results for the z-score in test [3] (setting [10]), in test [3] (setting [11]) and in [3] (setting [12]) were 1.23, -0.835 and -0.272, respectively. Besides, the fluorescence slope is -0.431 (inactive) in [5] and 0.00479 (inactive) in test [7]. The NADPH fluorescence slope in test [6] was 9.8e-06 (inactive). In addition, the compound was classed as inactive in test [8].
With `O=C1C=C(N2CCN(C3=CC(=O)CCC3)CC2)CCC1`, the cell count in test [1] amounted to 493. Besides, the inhibition in test [1] was -0.4% (inactive); in test [2], 4.1% (inactive); in test [4] it was -0.233% (inactive); in test [9], -18.9% (inactive). Further, the nuclei count in test [2] is 100%. Further, the z-score in test [3] (setting [10]) was -1.82; in test [3] (setting [11]), 2.6; in test [3] (setting [12]), 0.89. Further, the fluorescence slope in test [5] was -0.469 (inactive); in test [7], 0.00636 (inactive). Besides, the NADPH fluorescence slope in [6] is -6.9e-05 (inactive). For the same compound, in test [8], the compound was classed as inactive.
`CC(NC(=O)Nc1ccc(O)cc1)(C(F)(F)F)C(F)(F)F`: in [1], the cell count was 709. In addition, the inhibition in test [1] was -15.9% (inactive); in test [2], -16.4% (inactive); in test [4] it was -3.95% (inactive); in test [9], 0.534% (inactive). Besides, in test [2], the nuclei count was 151%. Further, the z-score in [3] (setting [10]) was -0.386; in test [3] (setting [11]) it was 1.06; in test [3] (setting [12]) it was 0.803. Further, the values for the fluorescence slope in test [5] and in [7] were -0.461 (inactive) and 0.00553 (inactive), respectively. Moreover, in test [6], the NADPH fluorescence slope is -4.3e-05 (inactive). In addition, the outcome in [8] was inactive.

As a reminder, the inhibition is the drop in the measured response relative to a control, in per cent.
